Screens: PubChem, several laboratories
The sample as a whole holds a higher share of hits than the screen did.
ABCG2 inh = ABCG2 efflux pump inhibitors, primary screen, multiplex with ABCB1, IgMXP3 cells, flow cytometry; Broad substrate specificity ATP-binding cassette transporter ABCG2 (Homo sapiens), Q9UNQ0; JC-1 efflux; inhibition, % at 6.6 µM; 0.1% of 190,000 active; AID 1325, 2008;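 active = inhibition above 80%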;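 also: 0% = DMSO and 100% = nicardipine control wells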
Target sequence (Q9UNQ0 whole entry, looked up): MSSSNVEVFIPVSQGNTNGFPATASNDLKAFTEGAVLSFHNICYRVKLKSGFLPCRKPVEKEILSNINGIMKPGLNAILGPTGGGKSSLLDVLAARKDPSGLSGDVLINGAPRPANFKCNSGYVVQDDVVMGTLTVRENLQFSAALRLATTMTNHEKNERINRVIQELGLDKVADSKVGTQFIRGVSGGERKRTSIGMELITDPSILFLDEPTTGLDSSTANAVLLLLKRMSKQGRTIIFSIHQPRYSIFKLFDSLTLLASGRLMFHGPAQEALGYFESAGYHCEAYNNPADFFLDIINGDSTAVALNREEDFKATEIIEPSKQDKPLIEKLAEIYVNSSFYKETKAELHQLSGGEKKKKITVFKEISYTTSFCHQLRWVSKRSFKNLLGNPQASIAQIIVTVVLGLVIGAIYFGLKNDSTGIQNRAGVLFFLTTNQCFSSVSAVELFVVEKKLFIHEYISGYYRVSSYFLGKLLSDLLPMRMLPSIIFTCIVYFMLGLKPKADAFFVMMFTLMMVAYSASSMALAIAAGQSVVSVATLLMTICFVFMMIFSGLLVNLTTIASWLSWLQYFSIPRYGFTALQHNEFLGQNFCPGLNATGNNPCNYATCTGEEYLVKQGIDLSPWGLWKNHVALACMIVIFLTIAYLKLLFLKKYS
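Test system: IgMXP3 (ABCG2) plus far-red-tagged CCRF-Adr (ABCB1) cells. Reagent: JC-1 dye as substrate. Timing: 10 min exposure at 25 °C with rotation, no wash. Measured by: flow cytometric JC-1 green MFI at 530 nm. Read-out: percent efflux inhibition, scaled nicardipine 100% to DMSO 0%. Control set: nicardipine and DMSO wells.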
ABCB1 block = ABCB1 efflux pump inhibitors, primary screen, cell-based, multiplex, flow cytometry, ABCG2 counter-screen | ATP-dependent translocase ABCB1 (Homo sapiens), P08183 | CCRF-Adr cells, JC-1 efflux | inhibition, % at 6.6 µM | 0.067% of 190,000 active | AID 1326, 2008; in the data active = inhibition above about 40%;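 also: 0% = vehicle and 100% = reference inhibitor; higher value means more JC-1 retained so stronger ABCB1 efflux block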
L major viab = Leishmania major promastigote growth inhibition, primary screen; Leishmania major promastigotes, resazurin fluorescence viability; inhibition, % at 10 µM; 9% of 200,000 active; AID 1063, 2008;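 also: promastigotes grown with compound for 44 hours at 28 °C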
PKD1 inh = inhibitors of human PKD1 kinase, biochemical, fluorescence polarization; Serine/threonine-protein kinase D1 (Homo sapiens), Q15139; PKD1 kinase fluorescence polarization assay; inhibition, % (test concentration not listed); 0.056% of 200,000 active; AID 797, 2007
Avidin fluor = green autofluorescence of compounds with avidin beads – biophysical, 488/530 nm, flow cytometry, artefact control, profiling panel. compound fluorescence 488/530 nm; hits give high values. fluorescence (KMESF) at 10 µM. 0.38% of 220,000 active. AID 1775, 2009; in the data active = fluorescence above about 47
GSH fluor = compound fluorescence on glutathione beads, profiling panel, artefact control, biophysical, 488/530 nm, flow cytometry; GSH beads flow cytometry, compound fluorescence 488/530 nm; hits give high values; fluorescence (KMESF) at 10 µM; 0.25% of 190,000 active; AID 1776, 2009; in the data active = fluorescence above about 89;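 also: glutathione beads carrying GST-tagged Bcl family fusion proteins plus one bare bead set; values are compound well signal with DMSO vehicle wells as background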
* hit, by the source's call; . = no result given. Rule as the data show it, unless noted: active = inhibition above about 50%; inactive = the rest.

SMILES	ABCG2 inh	ABCB1 block	L major viab	PKD1 inh	Avidin fluor	GSH fluor
O=C(CCC(=O)N1CCN(S(=O)(=O)c2ccc3ccccc3c2)CC1)Nc1cc(Cl)cc(Cl)c1	-1	0	63*	-3	10	17
COc1ccc(/C=N/NC(=O)c2cccc(O)c2)cc1Cn1nc(C)c([N+](=O)[O-])c1C	13	1	-4	1	7	13
C#CCOCCOCCOCCNc1nc(N2CCN(C(=O)[C@H]([C@@H](C)O)n3cc(CCCCN)nn3)CC2)nc(N2CCN(C(=O)[C@H]([C@@H](C)CC)n3cc(CCCN=C(N)N)nn3)CC2)n1	4	2	-6	-10	11	19
Oc1ccc(F)c2cccnc12	1	1	8	0	6	13
CCOC(=O)/C=C1\SCC(=O)N1CC(=O)NC(C)c1ccccc1 (centres undefined)	16	1	-2	2	2	9
CSc1ccc(/C=C/c2ccc3cccc(O)c3n2)cc1	0	0	89*	1	9	18
C/C(=N/NC(=O)c1ccc(Br)o1)c1ccncc1	8	0	-2	-11	12	21
Cc1c(CN2CCC(CO)(Cc3cccc(C(F)(F)F)c3)CC2)c2ccccc2n1C	3	7	87*	0	7	18
O=C(CCc1nc2ccccc2s1)OCc1ccccc1	11	1	56*	-5	15	6
Cc1cc(C)c2cc(CN(Cc3cccnc3)C(=O)c3ccc(F)cc3)c(Cl)nc2c1	4	5	98*	8	18	31
COc1ccccc1CC(=O)Nc1ccc(OC)c(OC)c1	1	0	-6	-5	16	24
CCOC(=O)c1sc(NC(=O)CSc2nc(C)cc(C)n2)c(C#N)c1C	3	1	15	-16	49*	13
O=C(NCc1ccco1)c1nn2c(C(F)(F)F)cc(-c3cccs3)nc2c1Br	-1	0	100*	-13	3	25
C=CCn1c(=O)/c(=C2/SC(C)=C(C)N2CC)s/c1=C1/C(=O)N(C)C(=S)N1c1ccccc1	.	.	-1	-11	.	.
Cc1nccn1CCC(=O)O	2	0	-7	-9	36	27
CCCc1c(C)[nH]c2ccc(C(=O)O)cc2c1=S	.	.	.	.	7	.
COc1cc(/C=C/C(=O)OCC(=O)N2CCc3ccccc3C2)ccc1O	30	36	76*	-7	12	6
CCOc1ccc(C(=O)CSCC(=O)O)cc1	-1	0	14	-4	11	13
O=C(O)CCN1c2ccccc2Sc2ccccc21	.	.	.	.	7	.
Cc1nn(CCc2nn[nH]n2)c2nc(-c3ccc(C4CCCCC4)cc3)cc(C(F)(F)F)c12	0	0	-4	-3	9	17
O=C(Cc1cccs1)NC1(C(=O)NC2CCCC2)CCCCC1	3	0	-7	-6	4	9
CC(=O)N1CCN(Cc2nc(C(c3ccccc3)c3ccccc3)no2)CC1	0	0	-1	0	12	11
O=[N+]([O-])c1ccc(S(=O)(=O)CC(CN2CCCCC2)N2CCCCC2)cc1 (centres undefined)	-3	-1	101*	-5	11	15
Cc1cc(C)c2c(N)c3cccc(C)c3nc2n1	1	0	100*	-10	18	13
O=C(COC(=O)CCCN1C(=O)c2cccc3cccc(c23)C1=O)Nc1cccc(Br)c1	-4	1	0	8	3	6
SMILES	ABCG2 inh	ABCB1 block	L major viab	PKD1 inh	Avidin fluor	GSH fluor
COc1ccc(C2/C(=C(\O)c3ccc4c(c3)OCCO4)C(=O)C(=O)N2Cc2ccco2)c(OC)c1 (centres undefined)	5	0	-2	-2	8	122*
COc1cc(/C=N/NC(=O)c2ccc(COc3cc(C)ccc3C(C)C)cc2)cc(OC)c1O	0	0	37	-12	14	13
COC(=O)c1ccc[n+](CC(=O)c2ccc(Br)cc2)c1	4	1	56*	-10	12	7
O=C(NCCn1cc(SCc2ccc(F)cc2)c2ccccc21)c1ccccc1F	18	3	95*	-3	.	17
N#C/C(=C\c1ccc(OCC(N)=O)cc1)S(=O)(=O)c1ccccc1	0	0	-3	-2	9	26
CC1Cc2ccccc2N1C(=O)COC(=O)c1ccc(Br)o1 (centres undefined)	15	0	-7	0	9	16
Fc1ccc(-n2cc(CNCCc3ccncc3)c(-c3ccccc3Cl)n2)cc1	5	5	64*	8	7	17
Cc1ccccc1Nc1nnc(SCC(=O)NC(=O)Nc2ccc3c(c2)OCCO3)s1	-6	-1	60*	-18	13	4
CCc1nnc(NC(=O)c2ccc(S(=O)(=O)N(CC)Cc3ccccc3)cc2)o1	0	0	99*	4	23	14
O=C(Nc1ccc(OC(F)F)cc1)Nc1cccc(C(F)(F)F)c1	0	0	-3	-2	7	44
COc1ccc(-n2c(=O)c3ccccc3n(Cc3cccc(C)c3)c2=O)cc1OC	1	1	19	-2	9	15
N=c1c2c(ncn1Cc1ccco1)Oc1c(ccc3ccccc13)C2c1ccccc1 (centres undefined)	7	5	57*	6	3	5
COC(=O)C1=C(C)N(Cc2ccco2)C(=O)/C1=C\c1ccc([N+](=O)[O-])cc1	19	3	99*	-7	12	17
COCCOC(=O)C1=C(C)NC2=C(C(=O)CC(C)(C)C2)C1c1cccnc1 (centres undefined)	0	0	64*	4	23	21
Cc1oc(-c2cc(F)ccc2F)nc1CN(C)Cc1ccc2nccnc2c1	20	1	75*	-1	11	15
CCC1(C)N=C(c2ccc3c(c2)OCO3)CC(c2ccccc2O)N1 (centres undefined)	9	0	95*	-3	11	32
Cc1ccc(-c2cc(C(=O)NCC3CCCO3)no2)cc1 (centres undefined)	31	6	13	-5	6	14
CC(C)Cn1c(N)c(C(=O)COC(=O)CC23CC4CC(CC(C4)C2)C3)c(=O)n(C)c1=O	3	0	98*	5	11	52
COc1ccccc1N=Nc1nc(-c2ccccc2)c(-c2ccccc2)[nH]1	6	0	67*	-7	4	10
